Data reported in ChEMBL document CHEMBL1142722, “Discovery and selection of TMC114, a next generation HIV-1 protease inhibitor” (J Med Chem, 2005).

How the values were obtained:
[1] = test system: Human immunodeficiency virus 1; assay: Effective concentration against PI-Resistant HIV strain (M1); format: functional, organism-based
In short: (§1)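 MTT cytopathic-effect assay in MT-4 cells infected with recombinant HIV carrying clinical-isolate-derived protease and RT sequences in an HXB2-derived backbone. Inoculum 200-250 CCID50/well, 30 000 cells/well, compound over a concentration range. Incubation 5 days at 37 °C, 5% CO2. […] Cytotoxicity run in parallel on mock-infected cells.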

[2] = test system: Human immunodeficiency virus 1; assay: Effective concentration against PI-Resistant HIV strain (M4); format: functional, organism-based; conditions: for EC50: Human immunodeficiency virus 1; in short: as §1
[3] = test system: Human immunodeficiency virus 1; assay: Effective concentration as average activity on mutant HIV panel (AVMUT); format: functional, organism-based; conditions: for EC50: Human immunodeficiency virus 1
In short: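 Mean pEC50 across the panel of PI-resistant recombinant clinical-isolate strains. Each strain was tested by MTT CPE assay in MT-4 cells at 200-250 CCID50/well and 30 000 cells/well, read after 5 days at 37 °C, 5% CO2.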

[4] = Percentage of remaining compound after 30 min incubation in human liver microsomes was determined as metabolic stability; format: ADME, Microsome; conditions: read-out: Remaining compound
In short: (§2)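 Compound incubated with rat, dog or human liver microsomes for 30 min at 37 °C. Residual parent compound in the reaction mixture was measured directly by LC-MS and expressed as % remaining.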

[5] = test system: Human immunodeficiency virus 1; assay: Effective concentration against PI-Resistant HIV strain (M5); format: functional, organism-based; conditions: for EC50: Human immunodeficiency virus 1; in short: as §1
[6] = test system: Human immunodeficiency virus 1; assay: Effective concentration against PI-Resistant HIV strain (M3); format: functional, organism-based; conditions: for EC50: Human immunodeficiency virus 1; in short: as §1
[7] = test system: Human immunodeficiency virus 1; assay: Effective concentration of against HIV Wild Type (IIIB) strain; format: functional, organism-based; conditions: for EC50: Human immunodeficiency virus 1
In short: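 Wild-type HIV-1 IIIB was tested in MT-4 cells by MTT colorimetric CPE assay. Compound was serially diluted, with virus at 200-250 CCID50/well and 30 000 cells/well. […] Mock-infected cultures were run in parallel for cytotoxicity.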

[8] = test system: Human immunodeficiency virus 1; assay: Effective concentration against PI-Resistant HIV strain (M2); format: functional, organism-based; conditions: for EC50: Human immunodeficiency virus 1; in short: as §1
[9] = Percentage of remaining compound after 30 min incubation in dog liver microsomes was determined as metabolic stability; format: ADME, Canis lupus familiaris, Microsome; conditions: read-out: Remaining compound; in short: as §2
[10] = Percentage of remaining compound after 30 min incubation in rat liver microsomes was determined as metabolic stability; format: ADME, Microsome; conditions: read-out: Remaining compound; in short: as §2
[11] = Half-life in dog after 80 mg/kg oral administration; format: ADME, organism-based, Canis lupus familiaris; set-up: dose 80 mg/kg, route oral; conditions: in vivo
In short: (§3)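 Single oral dose of 80 mg/kg given to dogs as a PEG400 solution. Plasma exposure parameters are reported as the mean of four measurements, with the standard deviation in parentheses.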

[12] = Area under concentration time curve value in dog after 80 mg/kg oral administration; format: ADME, organism-based, Canis lupus familiaris; set-up: dose 80 mg/kg, route oral; conditions: in vivo; in short: as §3
[13] = Time to reach maximum concentration in dog after 80 mg/kg oral administration; format: ADME, organism-based, Canis lupus familiaris; set-up: dose 80 mg/kg, route oral; conditions: in vivo; in short: as §3
[14] = Maximum plasma concentration in dog after 80 mg/kg oral administration; format: ADME, organism-based, Canis lupus familiaris; set-up: dose 80 mg/kg, route oral; in short: as §3

| SMILES | EC50 [1] [nM] | EC50 [2] [nM] | EC50 [3] [nM] | remaining at 0.5 h [4] [%] | EC50 [5] [nM] | EC50 [6] [nM] | EC50 [7] [nM] | EC50 [8] [nM] | remaining at 0.5 h [9] [%] | remaining at 0.5 h [10] [%] | half-life [11] [h] | AUC last [12] [ng·h/mL] | Tmax [13] [h] | Cmax [14] [ng/mL] | Log EC50 [2] | Log EC50 [3] | Log EC50 [5] | Log EC50 [6] | Log EC50 [7] | Log EC50 [8] |
| --- | --- | --- | --- | --- | --- | --- | --- | --- | --- | --- | --- | --- | --- | --- | --- | --- | --- | --- | --- | --- |
| CC(C)CN(C[C@@H](O)[C@H](Cc1ccccc1)NC(=O)O[C@H]1CCOC1)S(=O)(=O)c1ccc(N)cc1 | 741 | 170 | 324 | 116 | 741 | 195 | 37.2 | 204 | 81 | 83 | – | – | – | – | – | – | – | – | – | – |
| CC(C)CN(C[C@@H](O)[C@H](Cc1ccccc1)NC(=O)O[C@@H]1CO[C@@H]2OCC[C@@H]21)S(=O)(=O)c1ccc(N)cc1 | 37.2 | 21.4 | 30.9 | – | 26.3 | 21.4 | 10.7 | 60.3 | – | – | – | – | – | – | – | – | – | – | – | – |
| CC(C)CN(C[C@@H](O)[C@H](Cc1ccccc1)NC(=O)O[C@H]1CO[C@H]2OCC[C@H]21)S(=O)(=O)c1ccc([N+](=O)[O-])cc1 | 33.9 | 21.9 | 21.4 | – | 45.7 | 4.57 | 2.45 | 29.5 | – | – | – | – | – | – | – | – | – | – | – | – |
| CC(C)CN(C[C@@H](O)[C@H](Cc1ccccc1)NC(=O)O[C@H]1CO[C@H]2OCC[C@H]21)S(=O)(=O)c1cccc(N)c1 | 759 | 26.3 | 42.7 | – | 26.3 | 28.2 | 4.37 | 47.9 | – | – | – | – | – | – | – | – | – | – | – | – |
| CC(C)CN(C[C@@H](O)[C@H](Cc1ccccc1)NC(=O)O[C@H]1CO[C@H]2OCC[C@H]21)S(=O)(=O)c1ccc(CN)cc1 | 7.59 | 6.61 | 7.76 | – | 5.62 | 6.03 | 7.08 | 15.8 | – | – | – | – | – | – | – | – | – | – | – | – |
| CC(C)CN(C[C@@H](O)[C@H](Cc1ccccc1)NC(=O)O[C@H]1CO[C@H]2OCC[C@H]21)S(=O)(=O)c1ccc(O)cc1 | 23.4 | 6.03 | 8.71 | – | 6.17 | 6.03 | 6.31 | 10 | – | – | – | – | – | – | – | – | – | – | – | – |
| CC(C)CN(C[C@@H](O)[C@H](Cc1ccccc1)NC(=O)O[C@H]1CO[C@H]2OCC[C@H]21)S(=O)(=O)c1ccc2c(c1)OCO2 | 32.4 | 3.98 | 6.46 | 52 | 4.07 | 3.47 | 0.617 | 6.46 | 53 | 21 | 2.06 | 18100 | 2.5 | 3780 | – | – | – | – | – | – |
| CC(C)CN(C[C@@H](O)[C@H](Cc1ccccc1)NC(=O)O[C@@H]1CO[C@H]2OCC[C@H]21)S(=O)(=O)c1ccc(N)cc1 | 759 | 1120 | 977 | – | – | 479 | 240 | 2240 | – | – | – | – | – | – | – | – | – | – | – | – |
| CC(C)CN(C[C@@H](O)[C@H](Cc1ccccc1)NC(=O)O[C@H]1CO[C@@H]2OCC[C@@H]21)S(=O)(=O)c1ccc(N)cc1 | – | – | – | – | – | – | 309 | – | – | – | – | – | – | – | – | – | – | – | – | – |
| CC(C)CN(C[C@@H](O)[C@H](Cc1ccccc1)NC(=O)O[C@H]1CO[C@H]2OCC[C@H]21)S(=O)(=O)c1ccc(I)cc1 | 33.1 | 5.25 | 8.71 | – | 5.01 | 4.07 | 1.51 | 13.8 | – | – | – | – | – | – | – | – | – | – | – | – |
| CC(=O)c1ccc(S(=O)(=O)N(CC(C)C)C[C@@H](O)[C@H](Cc2ccccc2)NC(=O)O[C@H]2CO[C@H]3OCC[C@H]32)cc1 | 31.6 | – | 13.8 | – | 11.7 | 6.03 | 1.95 | 15.8 | – | – | – | – | – | – | – | – | – | – | – | – |
| CC(C)CN(C[C@@H](O)[C@H](Cc1ccccc1)NC(=O)O[C@H]1CO[C@H]2OCC[C@H]21)S(=O)(=O)c1ccc(C#N)cc1 | 115 | 89.1 | 97.7 | – | 138 | 39.8 | 5.25 | 155 | – | – | – | – | – | – | – | – | – | – | – | – |
| COc1ccc(S(=O)(=O)N(CC(C)C)C[C@@H](O)[C@H](Cc2ccccc2)NC(=O)O[C@H]2CO[C@H]3OCC[C@H]32)cc1 | 10.2 | 4.68 | 4.47 | 56 | 2.88 | 2.24 | 0.589 | 6.03 | 11 | 25 | 1.47 | 2700 | 0.6 | 1180 | – | – | – | – | – | – |
| CC(C)(C)NC(=O)[C@@H]1CN(Cc2cccnc2)CCN1C[C@@H](O)C[C@@H](Cc1ccccc1)C(=O)N[C@H]1c2ccccc2C[C@H]1O | – | – | – | 95 | – | – | – | – | 85 | 97 | – | – | – | – | – | – | – | – | – | – |
| CC(C)CN(C[C@@H](O)[C@H](Cc1ccccc1)NC(=O)OC1COC2OCCC12)S(=O)(=O)c1ccccc1 (mixture of isomers) | 166 | 41.7 | 67.6 | – | 30.9 | 47.9 | 2.75 | 135 | – | – | – | – | – | – | – | – | – | – | – | – |
| Cc1ccc(S(=O)(=O)N(CC(C)C)C[C@@H](O)[C@H](Cc2ccccc2)NC(=O)OC2COC3OCCC23)cc1 (mixture of isomers) | 129 | 38 | 60.3 | – | 40.7 | 35.5 | 5.25 | 107 | – | – | – | – | – | – | – | – | – | – | – | – |
| CC(C)CN(C[C@@H](O)[C@H](Cc1ccccc1)NC(=O)O[C@H]1CO[C@H]2OCC[C@H]21)S(=O)(=O)c1ccc(N)cc1 (stereo in doubt; form 1) | – | – | – | – | – | – | – | – | – | – | – | – | – | – | -6.84 | -6.81 | -6.9 | -6.76 | -7.36 | -6.72 |
| CC(C)CN(C[C@@H](O)[C@H](Cc1ccccc1)NC(=O)O[C@H]1CO[C@H]2OCC[C@H]21)S(=O)(=O)c1ccc(N)cc1 (stereo in doubt; form 2) | 5.13 | – | – | 85 | – | – | – | – | 80 | 92 | 0.781 | 74100 | 1 | 19100 | – | -8.29 | – | -8.14 | -8.39 | -8.14 |
